Tests used:
Mu-type opioid receptor [1] = target: T1, Mu-type opioid receptor (Cavia porcellus, UniProt P97266); assay: Agonist activity at mu opioid receptor in guinea pig ileum assessed as inhibition of electrically-stimulated muscle contraction; assay type: functional, tissue-based
In short: (§1)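 Reference agonists run alongside: deltorphin II for delta in mouse vas deferens (MVD) and endomorphin 2 for mu in guinea pig ileum (GPI).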

[2] = target: Delta-type opioid receptor (Homo sapiens, UniProt P41143); assay: Displacement of [3H]deltorphin 2 from delta opioid receptor
Chain of Delta-type opioid receptor (Homo sapiens, UniProt P41143) (P41143 whole entry): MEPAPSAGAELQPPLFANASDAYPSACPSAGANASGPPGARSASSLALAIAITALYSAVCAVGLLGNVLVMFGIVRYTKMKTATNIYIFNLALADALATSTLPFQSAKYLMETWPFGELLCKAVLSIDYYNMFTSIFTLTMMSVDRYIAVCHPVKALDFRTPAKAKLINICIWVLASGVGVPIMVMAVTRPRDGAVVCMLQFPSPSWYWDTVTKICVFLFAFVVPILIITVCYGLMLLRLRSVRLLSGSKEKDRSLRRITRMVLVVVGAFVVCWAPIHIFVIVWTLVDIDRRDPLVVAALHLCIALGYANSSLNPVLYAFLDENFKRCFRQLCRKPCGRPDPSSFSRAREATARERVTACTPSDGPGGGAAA

Mu-type opioid receptor [3] = target: Mu-type opioid receptor (Homo sapiens, UniProt P35372); assay: Displacement of [3H]DAMGO from human mu opioid receptor
Chain of Mu-type opioid receptor (Homo sapiens, UniProt P35372) (P35372 whole entry): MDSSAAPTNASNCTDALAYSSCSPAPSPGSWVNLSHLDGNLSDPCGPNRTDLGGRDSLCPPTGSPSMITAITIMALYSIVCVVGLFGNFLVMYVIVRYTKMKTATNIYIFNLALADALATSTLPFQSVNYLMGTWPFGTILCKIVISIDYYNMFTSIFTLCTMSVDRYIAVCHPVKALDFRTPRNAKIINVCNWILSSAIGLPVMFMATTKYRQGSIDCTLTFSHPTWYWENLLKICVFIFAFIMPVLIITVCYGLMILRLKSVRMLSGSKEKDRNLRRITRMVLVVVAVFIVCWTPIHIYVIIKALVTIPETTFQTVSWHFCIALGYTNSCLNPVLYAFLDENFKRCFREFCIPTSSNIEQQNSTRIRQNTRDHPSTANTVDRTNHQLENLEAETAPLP

Homo sapiens = organism: Homo sapiens; assay: Selectivity for human mu opioid receptor over human delta opioid receptor
[4] = target: T2, Delta-type opioid receptor (Mus musculus, UniProt P32300); assay: Agonist activity at delta opioid receptor in mouse vas deferens assessed as inhibition of electrically-stimulated muscle contraction; assay type: functional, tissue-based; in short: as §1
T2 sequence (P32300 whole entry): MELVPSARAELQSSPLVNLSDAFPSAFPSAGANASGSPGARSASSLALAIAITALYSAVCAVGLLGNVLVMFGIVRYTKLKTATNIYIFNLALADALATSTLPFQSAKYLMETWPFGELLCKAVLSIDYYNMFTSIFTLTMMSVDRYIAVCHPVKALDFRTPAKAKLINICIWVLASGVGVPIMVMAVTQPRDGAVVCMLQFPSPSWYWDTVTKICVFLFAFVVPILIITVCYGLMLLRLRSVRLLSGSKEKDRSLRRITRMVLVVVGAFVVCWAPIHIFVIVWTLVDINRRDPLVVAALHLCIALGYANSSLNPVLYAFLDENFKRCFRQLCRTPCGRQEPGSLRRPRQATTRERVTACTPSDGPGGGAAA

[5] = target: Delta-type opioid receptor (Mus musculus) (UniProt P32300); assay: Agonist activity at delta opioid receptor in mouse vas deferens assessed as inhibition of electrically-stimulated muscle contraction at 10 uM; assay type: functional, tissue-based
Chain of Delta-type opioid receptor (Mus musculus) (P32300 whole entry): as above

[6] = target: T2, Delta-type opioid receptor; assay: Antagonist activity at delta opioid receptor in mouse vas deferens; assay type: functional, tissue-based; details: read-out: pA2 (converted)
In short: (§2)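 Antagonism given as pA2: the negative log of the antagonist concentration (M) that doubles the agonist concentration needed to restore the original response. The agonist was deltorphin II in MVD (delta) and endomorphin 2 in GPI (mu).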

[7] = target: Mu-type opioid receptor (Cavia porcellus) (UniProt P97266); assay: Agonist activity at mu opioid receptor in guinea pig ileum assessed as inhibition of electrically-stimulated muscle contraction at 10 uM; assay type: functional, tissue-based
Chain of Mu-type opioid receptor (Cavia porcellus) (P97266 whole entry): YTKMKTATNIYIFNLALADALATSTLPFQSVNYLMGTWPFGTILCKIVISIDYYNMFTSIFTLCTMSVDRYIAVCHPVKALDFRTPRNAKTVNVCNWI

Mu-type opioid receptor [8] = target: T1, Mu-type opioid receptor; assay: Antagonist activity at mu opioid receptor in guinea pig ileum; assay type: functional, tissue-based; details: read-out: pA2 (converted); in short: as §2

T1 sequence (P97266 whole entry): as above

| Structure (SMILES) | IC50 (Mu-type opioid receptor [1]) | Ki [2] | Ki (Mu-type opioid receptor [3]) | Ratio Ki (Homo sapiens) | IC50 [4] | inhibition [5] | Kb [6] | inhibition [7] | Kb (Mu-type opioid receptor [8]) |
| --- | --- | --- | --- | --- | --- | --- | --- | --- | --- |
| Cc1cc(O)cc(C)c1C[C@H](N)C(=O)NCCCCc1nc(C)c(CCc2ccccc2)[nH]c1=O | 15.9 nM | 55.9 nM | 0.125 nM | 447 | > 10000 nM | 12.8% | 447 nM |  |  |
| Cc1cc(O)cc(C)c1C[C@H](N)C(=O)NCCCCc1nc(C)c(C)[nH]c1=O | > 10000 nM | 77.7 nM | 4.23 nM | 18 | > 10000 nM | 26.2% | 2510 nM | 35.1% | 200 nM |
| Cc1cc(O)cc(C)c1C[C@H](N)C(=O)NCc1nc(C)c(C)[nH]c1=O | > 10000 nM | 698 nM | 129 nM | 5.4 | > 10000 nM | 28.1% | 1480 nM | 20.6% |  |
| Cc1cc(O)cc(C)c1C[C@H](N)C(=O)NCCCCc1[nH]c(=O)cnc1C | > 10000 nM | 344 nM | 56.9 nM | 6 | > 10000 nM | 28.1% | > 3160 nM | 37.1% | > 1000 nM |
| Cc1c[nH]c(=O)c(CCCCNC(=O)[C@@H](N)Cc2c(C)cc(O)cc2C)n1 | > 10000 nM | 73.8 nM | 0.62 nM | 119 | > 10000 nM | 25.7% | > 3160 nM | 47.6% |  |
| Cc1cc(O)cc(C)c1C[C@H](N)C(=O)NCCCc1nc(C)c(C)[nH]c1=O | > 10000 nM | 269 nM | 8.88 nM | 30 | > 10000 nM | 31.1% | > 3160 nM | 22.7% |  |
| Cc1cc(O)cc(C)c1C[C@H](N)C(=O)NCCCc1nc(C)c(Cc2ccccc2)[nH]c1=O | > 10000 nM | 59.6 nM | 1 nM | 60 | > 10000 nM | 34.6% | 1230 nM | 36.7% |  |
| Cc1cccc(C)c1Cc1[nH]c(=O)c(CCCCNC(=O)[C@@H](N)Cc2c(C)cc(O)cc2C)nc1C | 6270 nM | 5.3 nM | 0.66 nM | 8 | > 10000 nM | 6.4% | 245 nM |  | > 1000 nM |
| Cc1cc(O)cc(C)c1C[C@H](N)C(=O)NCCCCc1nc(C)c(Cc2ccccc2)[nH]c1=O | > 10000 nM | 8.6 nM | 0.42 nM | 20 | > 10000 nM | 19.9% | 589 nM | 39.5% |  |
| Cc1cc(O)cc(C)c1C[C@H](N)C(=O)NCCc1nc(C)c(C)[nH]c1=O | > 10000 nM | 93.1 nM | 76.5 nM | 1.2 | > 10000 nM | 25.2% | 1350 nM | 45% |  |
| Cc1cc(O)cc(C)c1C[C@H](N)C(=O)NCCCc1nc(C)c(CCc2ccccc2)[nH]c1=O | 5550 nM | 38.2 nM | 0.55 nM | 69 | > 10000 nM | 4.1% | 1350 nM |  | > 1000 nM |
| Cc1cc(O)cc(C)c1C[C@H](N)C(=O)NCCCCc1[nH]c(=O)c(C)nc1C | > 10000 nM | 208 nM | 15.4 nM | 14 | > 10000 nM | 0% | 2340 nM | 30.1% | > 1000 nM |

— ChEMBL document CHEMBL1137484, “Design and synthesis of opioidmimetics containing 2',6'-dimethyl-L-tyrosine and a pyrazinone-ring platform” (Bioorg Med Chem Lett, 2007)
